High-throughput results deposited in PubChem by several laboratories.
PHOSPHO1 block: PHOSPHO1 (human) inhibition | inhibition, % at 13.3 µM | recombinant PHOSPHO1, absorbance phosphatase assay | hit rate 1.1% among 290,000 | Q8TCT1; in the data active = inhibition above about 60%
Target sequence (Q8TCT1 whole entry, looked up): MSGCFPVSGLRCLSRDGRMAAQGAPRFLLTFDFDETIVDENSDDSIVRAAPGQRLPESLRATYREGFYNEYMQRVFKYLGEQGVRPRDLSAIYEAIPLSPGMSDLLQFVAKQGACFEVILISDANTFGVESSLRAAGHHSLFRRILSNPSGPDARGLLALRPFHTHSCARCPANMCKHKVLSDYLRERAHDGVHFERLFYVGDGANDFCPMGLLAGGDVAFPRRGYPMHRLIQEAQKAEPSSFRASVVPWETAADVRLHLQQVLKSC
KCNK3 block: human KCNK3 channel inhibition, primary screen; O14649; B-score at 10 µM; CHO-KCNK3 thallium flux, FluxOR fluorescence; active compounds read low; hit rate 0.84% among 340,000;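 active = B-score under library mean minus 4 SD, starting fluorescence ratio at most library mean plus 5 SD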;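 also: more negative B-score means stronger inhibition of thallium flux through KCNK3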
Target sequence (O14649 whole entry, looked up): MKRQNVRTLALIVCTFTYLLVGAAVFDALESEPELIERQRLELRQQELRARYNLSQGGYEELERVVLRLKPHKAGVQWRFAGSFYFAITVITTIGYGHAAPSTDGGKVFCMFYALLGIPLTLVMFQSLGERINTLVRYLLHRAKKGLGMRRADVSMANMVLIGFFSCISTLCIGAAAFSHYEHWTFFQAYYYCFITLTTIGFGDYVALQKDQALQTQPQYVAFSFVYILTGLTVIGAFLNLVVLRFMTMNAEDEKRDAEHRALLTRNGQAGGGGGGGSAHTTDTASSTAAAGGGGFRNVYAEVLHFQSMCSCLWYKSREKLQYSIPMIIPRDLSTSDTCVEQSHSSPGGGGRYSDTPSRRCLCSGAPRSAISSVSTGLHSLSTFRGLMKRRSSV
KCNQ1 act: potentiators or activators of human KCNQ1 potassium channel | P51787 | CHO-K1 KCNQ1, thallium flux FluxOR fluorescence; active compounds read high | B-score at 10 µM | hit rate 0.35% among 310,000;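 active = fluorescence ratio B-score, a plate-corrected score, at least three library SD, with initial intensity B-score within 5 SD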
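Assay system: stable KCNQ1 CHO-K1 line; medium: assay buffer, equal DMSO in all wells; timing: 90 min dye loading and 20 min compound exposure, both at room temperature; technique: kinetic FluxOR thallium fluorescence, 10-s 1-Hz baseline, 110-s post-stimulus read; read-out basis: B score of baseline-normalized fluorescence ratio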
KCNK9 inh: inhibitors of human KCNK9 two-pore domain potassium channel; Q9NPC2; HEK293 KCNK9, FluxOR thallium flux fluorescence; active compounds read low; B-score at 10 µM; hit rate 1.2% among 310,000;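 active = ratio B-score over 3 SD below the library mean, with starting fluorescence within 5 SD of its mean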;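 also: negative B-score means less thallium flux so channel inhibition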
hERG rescue: shields human hERG channel from block by proarrhythmic agents. Q12809. CHO-hERG, FluxOR thallium flux, dofetilide IC70 present. activation (rescue from dofetilide block), less the hit threshold, % at 10 µM. hit rate 0.51% among 310,000. AID 1511;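 active = activation above the mean of controls blocked by dofetilide plus 5 SD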;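 also: thallium influx through hERG after potassium depolarization seen as dye fluorescence rise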
KCNQ1 block: human KCNQ1 channel inhibition. P51787. CHO-K1 KCNQ1, FluxOR thallium flux fluorescence; active compounds read high. B-score at 10 µM. hit rate 1.3% among 310,000;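 active = compounds whose thallium flux B-score, printed positive for inhibition, exceeds three library SD while starting fluorescence stays within three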;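 also: channel opened by potassium depolarization with thallium stimulus after 20 min compound exposure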
Hits are given with their value; – = inactive; · = not tested or not shown. Shown are actives, neighbours in structure and some others; about 4% of the full set was active somewhere.

SMILES	PHOSPHO1 block	KCNK3 block	KCNQ1 act	KCNK9 inh	hERG rescue	KCNQ1 block
Cc1cccc(OCCNC(=O)c2ccc(Oc3ccc(C(F)(F)F)cc3[N+](=O)[O-])cc2)c1	–	-9.5	–	–	–	6
O=C(/C=C/c1ccccc1)C1C(=O)c2ccccc2C1=O	–	–	15	–	12.8	–
Cc1nn(CCCC(=O)N2CCN(c3ccc(F)cc3)CC2)c(C)c1[N+](=O)[O-]	–	–	–	–	–	–
Clc1ccc(/C(Cc2nc3ccccc3[nH]2)=N\Nc2ccccc2)cc1	–	–	–	-7.2	–	9
CCC(C)c1ccccc1NC(=O)c1[nH]c(C)c(C(C)=O)c1C (centres undefined)	–	–	–	–	5.8	–
Cc1ccc(CS(=O)Cc2ccc(C(=O)NC3CCC(C)CC3)o2)cc1 (centres undefined)	–	–	–	–	–	–
CC(C)(C)NC(=O)C(=O)NNC(=O)COc1ccc(Br)cc1	–	–	8	–	5.1	–
CCC(=O)n1nc(-c2ccco2)nc1N	66.8	–	–	–	–	–
Cc1ccc(C(=O)COC(=O)CN2C(=O)C3C4C=CC(C4)C3C2=O)cc1C (centres undefined)	–	–	–	–	–	–
CCCCn1c(C2CCCCC2)nc2cc3[nH]c(=O)c(C(C)C)nc3cc21	–	–	–	–	–	–
O=C(c1cccnc1)N1N=C(C2CC2)CC1(O)C(F)(F)F (centres undefined)	–	–	–	–	–	–
Cc1snc2sc(C(=O)c3ccc(Br)cc3)c(N)c12	86.4	–	–	–	–	–
Cn1ccnc1SC(C(=O)O)c1ccccc1 (centres undefined)	·	–	–	–	–	–
CCOC(=O)C(C)c1c(C)[nH]c(=S)[nH]c1=O (centres undefined)	–	–	–	–	–	–
Cc1noc(C)c1S(=O)(=O)NCc1cccc(Cl)c1	·	-11	·	·	·	·
CCn1c(O)c(N=NC(=O)CNC(=O)c2ccco2)c2ccccc21	–	–	–	–	–	–
Clc1ccc(C2=C3CCCCn4c(-c5ccccc5)c[n+](c43)C2)cc1	–	–	–	–	–	7
COc1ccc(-c2ccc(SCC(=O)NC3CCCCC3)nn2)cc1	–	–	–	–	–	–
COC(=O)c1ccc(C(=O)OC)c(NC(=O)CSc2cccc[n+]2[O-])c1	87	–	–	–	–	–
CCOC(=O)CSC1=C(C#N)C(c2ccc(F)cc2)C(C(C)=O)=C(C)N1 (centres undefined)	79.2	–	–	–	–	–
CC(C)C(=O)Nc1ccc(N2CCN(c3ccc(F)cc3)CC2)cc1	–	–	–	–	–	–
COc1ccccc1/C=C1\SC(N2CCC(C)CC2)=NC1=O	–	–	–	–	–	–
CCN(CC)c1cc(C)c2cc(NC(=O)c3ccc(Br)o3)ccc2n1	–	–	–	–	–	–
Cc1cccc(Oc2ccc(NC(=O)c3ccccc3C(=O)O)cc2)c1C	–	–	–	–	5.6	–
O=C(CN1C(=O)CCSc2ccccc21)Nc1ccc(F)cc1	–	–	–	–	–	–
SMILES	PHOSPHO1 block	KCNK3 block	KCNQ1 act	KCNK9 inh	hERG rescue	KCNQ1 block
CC(=O)OCC(=O)NCCCOc1cccc(CN2CCCCC2)c1	·	–	–	–	–	–
CCN(C(=O)COC(=O)C(Cc1ccccc1)N1C(=O)c2ccccc2C1=O)C1CCS(=O)(=O)C1 (centres undefined)	–	–	8	–	–	–
COc1ccc(-c2noc(CSc3nnc(Cc4ccccc4)n3-c3cccc(C)c3)n2)cc1OC	–	–	–	–	–	–
C/C(=N/Oc1nc(C)cc(C)n1)c1ccc(Cl)cc1Cl	–	–	–	–	–	–
CC(NCc1cc(Br)ccc1OCC(=O)NCc1ccccc1)c1ccccc1 (centres undefined)	–	–	–	–	–	6
Cc1cccc(C(=O)Nc2ccc(C(=O)/C=C/c3ccncc3)cc2)c1	–	–	–	–	–	12
O=C(Nc1ccccc1)C1Cc2ccccc2CN1C(=O)c1ccco1 (centres undefined)	–	–	–	–	–	–
O=C1c2cccc3c([N+](=O)[O-])ccc(c23)C(=O)N1O	–	–	–	–	–	8
Cc1nc2ncnn2c(Nc2ccc3c(c2)OCO3)c1Cc1ccccc1	–	–	–	–	–	–
C/C(=N\NC(=O)C1COc2ccccc2O1)c1ccc(N2CCOCC2)cc1 (centres undefined)	–	–	30	–	5.6	–
COc1cccc(NC(=O)C2CCC(CNS(=O)(=O)c3cccs3)CC2)c1 (centres undefined)	–	–	–	–	–	–
O=C(Nc1ccccc1Cc1ccccc1)c1ccccc1NS(=O)(=O)c1ccc(Cl)s1	–	–	–	–	–	8
Cc1ccc(C)c(Cn2c(O)c(N=NC(=S)Nc3ccccc3F)c3ccccc32)c1	–	–	–	–	4.7	–
CCSc1ccc2nnc(-c3cccc(F)c3)n2n1	93.8	–	–	–	–	–
CCOC(=O)N1CCN(Cc2cc(Cl)c3cccnc3c2O)CC1	–	·	–	–	–	–
COc1ccccc1OCC(=O)Nc1nnc(-c2ccco2)s1	74	–	–	–	–	–
COc1cccc(-c2cc(C(=O)NCc3cccs3)no2)c1	–	–	–	–	–	–
C(=C\c1ccccc1)/CN1CCN(Cc2ccc3c(c2)OCO3)CC1	–	–	–	–	–	–
O=C(Nc1ccc(N2CCCC2)c(S(=O)(=O)Nc2cccc(C(F)(F)F)c2)c1)c1cccs1	–	–	–	-7	–	–
O=C1CCN(C(=O)Nc2cccc(Cl)c2)N1	–	–	–	–	–	–
COc1ccc(-c2nnc(-c3ccccc3O)o2)cc1	–	–	–	–	5.1	–
CC(=O)c1ccc(NCC(=O)N2CCN(c3ccccc3)CC2)cc1	97.6	–	·	·	·	·
Cc1ccc(S(=O)(=O)Nc2ccccc2CNc2ccccn2)cc1	–	–	–	–	–	–
O=C1CC(c2ccccc2)Sc2nc3ccccc3n21 (centres undefined)	–	–	–	–	42.5	–
CCN(C(=O)COc1ccc(C(C)=O)cc1)c1cccc2ccccc12	·	–	·	·	·	·
SMILES	PHOSPHO1 block	KCNK3 block	KCNQ1 act	KCNK9 inh	hERG rescue	KCNQ1 block
COc1ccccc1C=NNC(=O)NN=Cc1ccccc1OC	·	–	·	·	·	·
CC(=O)Oc1ccc(/C=N/NC(=O)C2CCCN2S(=O)(=O)c2ccc(Cl)cc2)cc1 (centres undefined)	73	–	–	–	–	–
CCC[N+]1(CC#CC2(O)CCCCC2)CCOCC1	–	–	–	–	–	–
CCCOC(=O)c1c(NC(=O)/C=C/c2cnn(C)c2C)sc(C(=O)OCC)c1C	–	–	–	–	–	–
CC(C)c1ccc(/C=N/n2c(COc3ccccc3)n[nH]c2=S)cc1	–	–	16	–	–	–
COc1ccc(-n2nc(C(=O)NCC(=O)N3CCCCCC3)c3ccccc3c2=O)c(OC)c1	–	–	–	–	–	–
